According to article PMC2233745 (The Journal of General Physiology, 2001):
Residue numbers refer to the chain shown, from its start. Read-outs that look alike come from different tables or passages of the source. Each block holds one compound with its values, some of them ahead of it. Ends that are not written are not given here.

Columns and labels:
[1] = system: PDE activity in HEK-293 cells; assay: Effects of PDE inhibitors on forskolin-induced Ca2+ influx in HEK-293 cells; type: cell-based, human; details: C460W/E583M channels, 1 μM forskolin, IBMX 10 or 100 μM, RO-20-1724 10 μM
[2] = target: T1, C460W/E583M rat olfactory CNG channel (Rattus norvegicus, UniProt Q00195, C460W/E583M); assay: Excised inside-out patch recording, C460W/E583M CNG channel; type: biochemical; details: for N (Hill coefficient): mean ± SD of three experiments
T1 sequence (Q00195 1-664 C460W/E583M): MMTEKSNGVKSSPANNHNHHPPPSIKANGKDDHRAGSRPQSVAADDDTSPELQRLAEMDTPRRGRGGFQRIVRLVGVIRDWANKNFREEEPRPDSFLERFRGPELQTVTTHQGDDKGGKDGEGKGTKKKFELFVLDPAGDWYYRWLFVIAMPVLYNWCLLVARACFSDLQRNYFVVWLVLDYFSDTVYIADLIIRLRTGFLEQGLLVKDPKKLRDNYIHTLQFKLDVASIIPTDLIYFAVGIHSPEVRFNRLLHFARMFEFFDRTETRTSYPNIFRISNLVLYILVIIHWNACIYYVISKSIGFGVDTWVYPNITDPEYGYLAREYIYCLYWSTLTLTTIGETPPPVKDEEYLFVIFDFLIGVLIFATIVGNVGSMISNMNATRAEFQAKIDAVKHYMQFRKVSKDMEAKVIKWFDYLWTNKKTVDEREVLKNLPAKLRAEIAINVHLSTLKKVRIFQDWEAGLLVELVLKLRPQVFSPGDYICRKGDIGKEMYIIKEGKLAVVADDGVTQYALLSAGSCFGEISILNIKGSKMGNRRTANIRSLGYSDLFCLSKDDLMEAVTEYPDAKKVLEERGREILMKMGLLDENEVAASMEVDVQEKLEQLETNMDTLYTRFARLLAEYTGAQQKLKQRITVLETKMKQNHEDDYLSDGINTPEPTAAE

[3] = target: T2, Δ61–90/C460W/E583M rat olfactory CNG channel (Rattus norvegicus, UniProt Q00195, C460W/DEL61-90/E583M); assay: Excised inside-out patch recording, Δ61–90/C460W/E583M CNG channel; type: biochemical; details: Δ61-90/C460W/E583M channel, mean ± SD of three experiments; for EC50: read-out: K1/2 (concentration that gives half-maximal current)
T2 sequence (Q00195 with tags, fused parts or gaps DEL61-90/C460W/E583M): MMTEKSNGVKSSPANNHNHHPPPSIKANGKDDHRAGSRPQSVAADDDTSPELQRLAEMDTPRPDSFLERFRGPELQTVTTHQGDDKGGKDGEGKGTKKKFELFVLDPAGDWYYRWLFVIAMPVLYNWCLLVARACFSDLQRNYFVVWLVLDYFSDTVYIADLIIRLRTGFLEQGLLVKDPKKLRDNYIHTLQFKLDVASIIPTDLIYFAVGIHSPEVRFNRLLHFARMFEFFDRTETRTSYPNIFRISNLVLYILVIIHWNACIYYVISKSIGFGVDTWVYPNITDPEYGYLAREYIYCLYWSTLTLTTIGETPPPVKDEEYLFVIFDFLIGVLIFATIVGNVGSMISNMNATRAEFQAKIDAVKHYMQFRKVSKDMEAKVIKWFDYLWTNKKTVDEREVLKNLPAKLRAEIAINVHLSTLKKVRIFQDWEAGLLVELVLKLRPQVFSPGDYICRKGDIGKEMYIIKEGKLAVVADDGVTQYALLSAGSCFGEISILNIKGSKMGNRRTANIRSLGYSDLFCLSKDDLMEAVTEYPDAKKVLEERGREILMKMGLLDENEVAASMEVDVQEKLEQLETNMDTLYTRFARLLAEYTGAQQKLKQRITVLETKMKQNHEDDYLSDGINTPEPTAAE

[4] = target: T3, E583M rat olfactory CNG channel (Rattus norvegicus, UniProt Q00195, E583M); assay: Excised inside-out patch recording, E583M CNG channel; type: biochemical; details: for N (Hill coefficient): mean ± SD of three experiments
T3 sequence (Q00195 1-664 E583M): T1 sequence (Q00195 1-664 C460W/E583M) with W460C

[5] = target: T4, WT rat olfactory CNG channel α subunit (Rattus norvegicus, UniProt Q00195); assay: Excised inside-out patch recording, WT CNG channel; type: biochemical; details: for N (Hill coefficient): mean ± SD of three experiments
T4 sequence (Q00195 1-664): T1 sequence (Q00195 1-664 C460W/E583M) with W460C, M583E

[6] = system: HEK-293 cells expressing CNG channels; assay: Forskolin-induced Ca2+ influx through expressed CNG channels in HEK-293 cells; type: cell-based, human; details: for forskolin concentration at which delay and rate of Ca2+ influx saturate: 100 μM IBMX
Procedure, shortened: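 HEK-293 cells were infected with channel-encoding adenovirus (MOI 10) and detached at 24 h with PBS/0.03% EDTA. They were loaded at room temperature for 30–40 min with 4 μM fura-2/AM and 0.02% pluronic F-127, then resuspended in HEPES-buffered saline with 1 mM CaCl2, pH 7.4, and stirred in a cuvette. 100 μM IBMX was added at 0 s and forskolin at 180 s. ΔF/F0 was read at ex 380/em 510 nm; n = 4 batches.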

[7] = system: voltage-gated Ca2+ channels; assay: Block of Ca2+ influx through voltage-gated Ca2+ channels in GH4C1 cells; type: cell-based, rat; details: 1 μM nimodipine, membrane depolarization in 24 mM external KCl, data not shown
[8] = system: PDE activity in GH4C1 cells; assay: Effect of PDE inhibitors on forskolin-induced Ca2+ influx in GH4C1 cells; type: cell-based, rat; details: Δ61–90/C460W/E583M channels, 10 μM forskolin, 1 μM nimodipine
HEK-293 cells = assay: Equilibration of PDE inhibitors across the plasma membrane; type: cell-based, human; details: data not shown
[9] = system: GH4C1 cells expressing C460W/E583M channels; assay: AC activator-induced Ca2+ influx in GH4C1 cells expressing C460W/E583M channels; type: cell-based, rat; details: after vehicle or 100 μM IBMX
Procedure, shortened: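 Rat GH4C1 cells kept in Ham's F-10 (15% horse serum, 2.5% FBS, pH 6.8, 37°C), adenovirus-infected (MOI 50), assayed within 12 h of harvest at 48 h post-infection. Loaded 70 min with 4 μM fura-2/AM at room temperature, then washed. Read in pH 7.4 saline (1 mM CaCl2) at ex 380/em 510 nm as ΔF/F0. Nimodipine 1 μM at time zero; IBMX/vehicle at 60 s; agonist afterwards.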

CNG channel = CNG channel activity in excised patches with PDE inhibitor; type: biochemical, rat; details: 100 μM IBMX, data not shown
Procedure, shortened: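 Patch clamp on rat olfactory CNG channels expressed from an adenovirus vector. Gigaohm seals were formed, then patches were excised by shearing the cell off the pipette with a liquid jet. Currents were elicited by 250-ms pulses to +50 and −50 mV from a 0 mV holding potential and sampled at five times the filter setting.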

[10] = system: HEK-293 and C6–2B glioma cells; details: ref Rich et al. 2000, cited from earlier work
[11] = read-out: K1/2 (concentration that gives half-maximal current), +50 mV, mean ± SD of three experiments
[12] = read-out: K1/2 (concentration that gives half-maximal current), −50 mV, mean ± SD of three experiments
[13] = read-out: K1/2, +50 mV, experiment shown in Fig. 2

Compound: CCOC(=O)c1cnc2c(cnn2CC)c1NN=C(C)C [Etazolate]
effect on forskolin-induced Ca2+ influx [1]: significantly increased the forskolin-induced Ca^2+ influx

N (Hill coefficient) ([2]; +50 mV): 2.8 ± 0.3
EC50 [2, 11]: 12 ± 2 µM
EC50 [2, 12]: 6.2 ± 1 µM
EC50 [2, 13]: 11 µM
N (Hill coefficient) ([2]; −50 mV): 2.7 ± 0.1
EC50 ([3]; +50 mV): 36 ± 4 µM
EC50 ([3]; −50 mV): 16 ± 1 µM
N (Hill coefficient) ([3]; +50 mV): 1.8 ± 0.2
N (Hill coefficient) ([3]; −50 mV): 2.6 ± 0.2
N (Hill coefficient) ([4]; +50 mV): 2.4 ± 0.2
EC50 [4, 11]: 28 ± 2 µM
EC50 [4, 12]: 32 ± 4 µM
EC50 [4, 13]: 25 µM
N (Hill coefficient) ([4]; −50 mV): 1.9 ± 0.2
N (Hill coefficient) ([5]; +50 mV): 2.3 ± 0.1
EC50 [5, 11]: 1.6 ± 0.1 µM
EC50 [5, 12]: 1.3 ± 0.4 µM
N (Hill coefficient) ([5]; −50 mV): 2.5 ± 0.4
Compound: Nc1nc2c(ncn2[C@@H]2O[C@@H]3COP(=O)(O)O[C@H]3[C@H]2O)c(=O)[nH]1 [cGMP]

Compound: COCCOC(=O)C1=C(C)NC(C)=C(C(=O)OC(C)C)C1c1cccc([N+](=O)[O-])c1 (stereo not shown) [nimodipine]
effect on forskolin or pCPT-cGMP induced Ca2+ influx through CNG channels ([6]; 1 μM nimodipine, HEK-293 cells, data not shown): did not alter
block of Ca2+ influx through voltage-gated Ca2+ channels [7]: sufficient to block Ca^2+ influx through voltage-gated Ca^2+ channels

Compound: CCCCOc1cc(CC2CNC(=O)N2)ccc1OC (stereo not shown) [RO-20-1724, 4-(3-butoxy-4-methoxybenzyl)-2-imidazolidinone]
effect on PDE activity / forskolin-induced Ca2+ influx [8]: also inhibited PDE activity
effect on forskolin-induced Ca2+ influx [1]: significant forskolin-induced Ca^2+ influx was observed
time to complete equilibration across the plasma membrane (HEK-293 cells): < 180 s

Compound: vasoactive intestinal peptide (HSDAVFTDNYTRLRKQMAVKKYLNSILN; ends and bridges not checked; UniProt P01282 125-152, looked up) [VIP]
cAMP accumulation and Ca2+ influx after addition ([9]; 100 nM VIP): caused additional cAMP accumulation and Ca^2+ influx

time to complete equilibration across the plasma membrane (HEK-293 cells): < 180 s
Compound: CC(C)Cn1c(=O)n(C)c(=O)c2[nH]cnc21 [IBMX, 3-isobutyl-1-methylxanthine]
effect on PDE activity / forskolin-induced Ca2+ influx [8]: significantly inhibited PDE activity
effect on forskolin-induced Ca2+ influx [1]: significant forskolin-induced Ca^2+ influx was observed
effect on CNG channel activity in excised patches (CNG channel): did not alter CNG channel activity

time to complete equilibration across the plasma membrane (HEK-293 cells): < 180 s
Compound: COc1ccc(C2CNC(=O)C2)cc1OC1CCCC1 (stereo not shown) [Rolipram]
effect on PDE activity / forskolin-induced Ca2+ influx [8]: also inhibited PDE activity
effect on forskolin-induced Ca2+ influx [1]: significantly increased the forskolin-induced Ca^2+ influx

Compound: C=C[C@@]1(C)CC(=O)[C@]2(O)[C@@]3(C)[C@@H](O)CCC(C)(C)[C@@H]3[C@H](O)[C@H](OC(C)=O)[C@@]2(C)O1 [forskolin]
forskolin-induced increase in cAMP concentration measured using CNG channels ([10]; local cAMP near the plasma membrane): > 25 µM
forskolin-induced increase in cAMP concentration averaged throughout the accessible cell volume [10]: 1 to 2 µM
forskolin concentration at which delay and rate of Ca2+ influx saturate ([6]; HEK-293 cells expressing C460W/E583M channel): 5 µM
forskolin concentration at which delay and rate of Ca2+ influx saturate ([6]; HEK-293 cells expressing E583M channel): 20 µM
forskolin concentration at which delay and rate of Ca2+ influx saturate ([6]; HEK-293 cells expressing WT channel): > 50 µM
forskolin concentration at which delay and rate of Ca2+ influx saturate ([6]; HEK-293 cells expressing Δ61–90/C460W/E583M channel): 20 µM
cAMP accumulation and Ca2+ influx after addition ([9]; 10 μM forskolin): caused additional cAMP accumulation and Ca^2+ influx

Compound: COCc1nc2c([nH]1)c(=O)n(C)c(=O)n2CC(C)C [8-methoxymethyl-IBMX]
effect on PDE activity / forskolin-induced Ca2+ influx [8]: significantly inhibited PDE activity
